The results in this text go back to ChEMBL document CHEMBL1146851, “Discovery of 2-pyrimidyl-5-amidothiophenes as potent inhibitors for AKT: synthesis and SAR studies” (Bioorg Med Chem Lett, 2006).

The source made the active and inactive calls. The calls are words filed in the database; no cut-off is given here.

Chain of Mast/stem cell growth factor receptor Kit (P10721 whole entry): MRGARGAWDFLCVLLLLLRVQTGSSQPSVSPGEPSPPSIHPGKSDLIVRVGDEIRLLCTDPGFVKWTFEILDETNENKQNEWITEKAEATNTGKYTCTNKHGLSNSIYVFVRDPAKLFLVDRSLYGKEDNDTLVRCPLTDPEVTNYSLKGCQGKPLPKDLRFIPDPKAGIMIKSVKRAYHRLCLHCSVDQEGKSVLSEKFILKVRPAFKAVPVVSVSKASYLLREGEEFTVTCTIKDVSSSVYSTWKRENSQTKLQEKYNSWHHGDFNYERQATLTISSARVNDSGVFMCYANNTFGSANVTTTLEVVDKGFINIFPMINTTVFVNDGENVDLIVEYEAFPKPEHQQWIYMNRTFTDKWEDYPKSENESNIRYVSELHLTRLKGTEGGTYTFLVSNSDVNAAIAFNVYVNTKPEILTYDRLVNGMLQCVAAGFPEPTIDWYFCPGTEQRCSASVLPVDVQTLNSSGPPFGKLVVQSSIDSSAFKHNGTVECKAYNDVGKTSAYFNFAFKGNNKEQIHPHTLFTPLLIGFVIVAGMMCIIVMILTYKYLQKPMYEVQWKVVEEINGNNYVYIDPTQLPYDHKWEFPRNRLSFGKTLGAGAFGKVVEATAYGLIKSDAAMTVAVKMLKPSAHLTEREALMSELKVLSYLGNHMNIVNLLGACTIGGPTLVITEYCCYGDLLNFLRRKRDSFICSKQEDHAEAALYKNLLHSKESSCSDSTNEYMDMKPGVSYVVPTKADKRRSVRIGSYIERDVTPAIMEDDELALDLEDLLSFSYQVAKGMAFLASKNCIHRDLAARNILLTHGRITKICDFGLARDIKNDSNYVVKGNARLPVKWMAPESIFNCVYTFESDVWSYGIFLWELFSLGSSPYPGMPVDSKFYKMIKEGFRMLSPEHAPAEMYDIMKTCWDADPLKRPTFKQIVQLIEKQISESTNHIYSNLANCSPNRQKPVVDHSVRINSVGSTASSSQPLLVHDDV

One assay deals with Protein kinase C alpha type (Homo sapiens, UniProt P17252). Nature of the assay: Inhibition of PKCa.
Settings: not given
`CNc1nccc(-c2ccc(C(=O)N[C@H](CN)Cc3ccc(Cl)cc3Cl)s2)n1` showed an IC50 of 0.066 µM.

The target in a further assay is Mitogen-activated protein kinase 3 (Homo sapiens, UniProt P27361). Nature of the assay: Inhibition of ERK1.
Chain of Mitogen-activated protein kinase 3 (P27361 whole entry): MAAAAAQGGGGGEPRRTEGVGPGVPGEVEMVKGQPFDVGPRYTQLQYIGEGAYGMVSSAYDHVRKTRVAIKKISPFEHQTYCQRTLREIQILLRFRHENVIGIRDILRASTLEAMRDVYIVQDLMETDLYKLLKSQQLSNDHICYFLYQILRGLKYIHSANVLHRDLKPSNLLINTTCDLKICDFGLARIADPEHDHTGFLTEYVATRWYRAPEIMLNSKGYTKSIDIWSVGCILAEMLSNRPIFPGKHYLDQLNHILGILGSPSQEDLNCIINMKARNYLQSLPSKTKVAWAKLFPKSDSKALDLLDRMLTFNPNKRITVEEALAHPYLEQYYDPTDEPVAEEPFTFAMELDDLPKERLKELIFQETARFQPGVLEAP
Settings: not given
In outline: (§1)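 Biochemical kinase IC50s, each run with ATP at or below its Km.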
With `CNc1nccc(-c2ccc(C(=O)N[C@H](CN)Cc3ccc(Cl)cc3Cl)s2)n1`, the midpoint of inhibition, the IC50, lay at 0.4 µM.

The target of the next assay is Calcium/calmodulin-dependent protein kinase type II subunit alpha (Homo sapiens, UniProt Q9UQM7). Kind of assay: Inhibition of CamK2alpha.
Chain of Calcium/calmodulin-dependent protein kinase type II subunit alpha (Q9UQM7 whole entry): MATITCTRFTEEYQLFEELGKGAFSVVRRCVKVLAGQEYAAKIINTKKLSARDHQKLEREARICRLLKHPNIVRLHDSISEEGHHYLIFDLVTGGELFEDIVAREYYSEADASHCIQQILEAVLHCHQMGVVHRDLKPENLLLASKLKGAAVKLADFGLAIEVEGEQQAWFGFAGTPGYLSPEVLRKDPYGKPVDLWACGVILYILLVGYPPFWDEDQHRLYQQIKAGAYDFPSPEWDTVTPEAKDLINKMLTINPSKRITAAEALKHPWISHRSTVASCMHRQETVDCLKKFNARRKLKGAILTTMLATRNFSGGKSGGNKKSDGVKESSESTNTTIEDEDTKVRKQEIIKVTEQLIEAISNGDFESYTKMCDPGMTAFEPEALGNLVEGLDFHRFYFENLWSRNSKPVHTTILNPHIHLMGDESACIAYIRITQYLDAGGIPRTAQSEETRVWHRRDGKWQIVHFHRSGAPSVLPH
Settings: not given
An outline of the steps: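 IC50 from an in vitro kinase assay with ATP at or below its Km.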
For `CNc1nccc(-c2ccc(C(=O)N[C@H](CN)Cc3ccc(Cl)cc3Cl)s2)n1`, the IC50 was found to be 8 µM.

The target of another assay is RAC-alpha serine/threonine-protein kinase (Homo sapiens, UniProt P31749). Kind of assay: Inhibition of AKT1.
Chain of RAC-alpha serine/threonine-protein kinase (P31749 whole entry): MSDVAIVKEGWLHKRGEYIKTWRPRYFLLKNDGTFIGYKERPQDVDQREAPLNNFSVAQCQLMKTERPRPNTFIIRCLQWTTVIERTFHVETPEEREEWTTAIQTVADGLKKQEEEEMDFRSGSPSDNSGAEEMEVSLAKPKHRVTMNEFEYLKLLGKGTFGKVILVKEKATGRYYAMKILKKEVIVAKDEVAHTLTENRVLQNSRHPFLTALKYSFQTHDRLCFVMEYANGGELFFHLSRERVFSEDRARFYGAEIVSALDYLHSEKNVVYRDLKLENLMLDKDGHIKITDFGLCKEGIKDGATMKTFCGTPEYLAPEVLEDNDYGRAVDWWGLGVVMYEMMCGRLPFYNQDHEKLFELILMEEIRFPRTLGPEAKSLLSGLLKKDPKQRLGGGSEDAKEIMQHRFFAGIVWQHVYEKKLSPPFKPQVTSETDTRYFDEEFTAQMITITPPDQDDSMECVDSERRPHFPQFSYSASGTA
Settings: not given
An outline of the steps: as §1
For `CNc1nccc(-c2ccc(C(=O)N[C@H](CN)Cc3ccc(Cl)cc3Cl)s2)n1`, the IC50 worked out at 0.006 µM.

A further assay deals with Hepatocyte growth factor receptor (Homo sapiens, UniProt P08581). Kind of assay: Inhibition of Met.
Chain of Hepatocyte growth factor receptor (P08581 whole entry): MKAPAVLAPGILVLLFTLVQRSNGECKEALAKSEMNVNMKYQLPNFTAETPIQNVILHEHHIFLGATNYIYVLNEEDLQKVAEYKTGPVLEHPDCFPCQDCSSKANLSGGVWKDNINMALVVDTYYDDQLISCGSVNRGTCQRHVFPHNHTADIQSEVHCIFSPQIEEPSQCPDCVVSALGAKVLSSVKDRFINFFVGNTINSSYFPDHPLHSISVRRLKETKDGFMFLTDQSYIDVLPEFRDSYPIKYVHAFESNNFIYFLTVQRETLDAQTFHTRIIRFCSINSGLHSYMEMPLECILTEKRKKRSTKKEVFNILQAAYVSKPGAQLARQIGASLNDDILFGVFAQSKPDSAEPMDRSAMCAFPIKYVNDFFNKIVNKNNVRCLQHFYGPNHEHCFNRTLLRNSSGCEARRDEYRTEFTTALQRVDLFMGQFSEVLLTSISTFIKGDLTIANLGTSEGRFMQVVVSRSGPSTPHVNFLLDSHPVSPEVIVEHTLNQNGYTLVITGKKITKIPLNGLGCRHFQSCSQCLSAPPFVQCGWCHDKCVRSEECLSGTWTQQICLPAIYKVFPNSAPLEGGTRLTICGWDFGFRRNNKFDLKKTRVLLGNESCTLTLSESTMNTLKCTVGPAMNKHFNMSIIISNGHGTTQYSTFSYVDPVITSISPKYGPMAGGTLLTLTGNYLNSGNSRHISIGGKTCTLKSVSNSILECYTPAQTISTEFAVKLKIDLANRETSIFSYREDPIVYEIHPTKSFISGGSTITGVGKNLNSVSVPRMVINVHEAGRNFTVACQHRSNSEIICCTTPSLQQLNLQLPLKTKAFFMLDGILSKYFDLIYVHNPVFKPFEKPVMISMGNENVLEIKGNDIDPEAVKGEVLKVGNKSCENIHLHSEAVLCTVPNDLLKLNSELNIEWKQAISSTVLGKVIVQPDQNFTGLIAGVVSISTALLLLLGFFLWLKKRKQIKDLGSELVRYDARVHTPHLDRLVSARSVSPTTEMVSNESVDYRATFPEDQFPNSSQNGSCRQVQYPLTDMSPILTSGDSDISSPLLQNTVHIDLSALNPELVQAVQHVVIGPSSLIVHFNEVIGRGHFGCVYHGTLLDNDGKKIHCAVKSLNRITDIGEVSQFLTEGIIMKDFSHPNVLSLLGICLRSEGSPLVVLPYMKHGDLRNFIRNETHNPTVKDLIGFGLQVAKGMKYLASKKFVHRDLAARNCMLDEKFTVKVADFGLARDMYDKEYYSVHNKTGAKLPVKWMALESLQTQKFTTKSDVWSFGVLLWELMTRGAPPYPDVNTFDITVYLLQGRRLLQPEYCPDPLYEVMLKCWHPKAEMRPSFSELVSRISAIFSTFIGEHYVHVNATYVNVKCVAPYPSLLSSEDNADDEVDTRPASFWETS
Settings: not given
An outline of the steps:
as §1
Consider `CNc1nccc(-c2ccc(C(=O)N[C@H](CN)Cc3ccc(Cl)cc3Cl)s2)n1`, for which the IC50 was 1.1 µM.

Another assay addresses T1, Serine/threonine-protein kinase AKT (Homo sapiens, UniProt P31751+Q9Y243+P31749). Nature of the assay: Activity against AKT-mediated GSK3 S9P phosphorylation in human DOV13 cell line. Type of assay: functional, cell-based.
Settings: not given
`CNc1nccc(-c2ccc(C(=O)N[C@H](CN)Cc3ccc(Cl)cc3Cl)s2)n1` yielded a half-maximal effective concentration (EC50) of 0.32 µM.

For another assay, the target named is T1, Serine/threonine-protein kinase AKT. Nature of the assay: Activity against AKT-mediated PRAS40 T246P phosphorylation in human DOV13 cell line. Type of assay: functional, cell-based.
Settings: not given
With `CNc1nccc(-c2ccc(C(=O)N[C@H](CN)Cc3ccc(Cl)cc3Cl)s2)n1`, the concentration for a half-maximal effect (EC50) was determined as 0.16 µM.

A further assay has the same target. Kind of assay: Activity against AKT-mediated S6RP S235/236P phosphorylation in human DOV13 cell line. It counts as functional, cell-based.
Settings: not given
As for `CNc1nccc(-c2ccc(C(=O)N[C@H](CN)Cc3ccc(Cl)cc3Cl)s2)n1`, the EC50 stood at 0.37 µM.

Another assay deals with RAF proto-oncogene serine/threonine-protein kinase (Homo sapiens, UniProt P04049). Nature of the assay: Inhibition of RAF1.
Chain of RAF proto-oncogene serine/threonine-protein kinase (P04049 whole entry): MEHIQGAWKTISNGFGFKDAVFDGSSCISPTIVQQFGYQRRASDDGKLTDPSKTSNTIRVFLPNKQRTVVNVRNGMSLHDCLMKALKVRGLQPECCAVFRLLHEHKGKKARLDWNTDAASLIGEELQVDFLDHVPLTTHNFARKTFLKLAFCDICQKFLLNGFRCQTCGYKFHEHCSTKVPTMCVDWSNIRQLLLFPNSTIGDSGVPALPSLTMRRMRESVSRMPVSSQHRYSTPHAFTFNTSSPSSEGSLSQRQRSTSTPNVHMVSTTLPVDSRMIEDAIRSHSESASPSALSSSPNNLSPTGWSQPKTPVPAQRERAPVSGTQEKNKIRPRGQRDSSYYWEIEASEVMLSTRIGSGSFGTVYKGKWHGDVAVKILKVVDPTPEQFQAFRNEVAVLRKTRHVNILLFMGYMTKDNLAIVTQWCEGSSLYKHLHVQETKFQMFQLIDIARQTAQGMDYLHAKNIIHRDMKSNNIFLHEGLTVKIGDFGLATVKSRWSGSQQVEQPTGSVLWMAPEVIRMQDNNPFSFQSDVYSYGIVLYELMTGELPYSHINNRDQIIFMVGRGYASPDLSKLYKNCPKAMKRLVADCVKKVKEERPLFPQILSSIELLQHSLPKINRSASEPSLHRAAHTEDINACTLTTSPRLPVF
Settings: not given
An outline of the steps:
as §1
For the molecule `CNc1nccc(-c2ccc(C(=O)N[C@H](CN)Cc3ccc(Cl)cc3Cl)s2)n1`, the 50% inhibitory concentration (IC50) was greater than 10 µM.

A further assay deals with T2, cAMP-dependent protein kinase (PKA) (Homo sapiens, UniProt P22694+P17612+P22612). Nature of the assay: Inhibitory activity against PKA in human UACC903 cell line at 33 nM. Type of assay: functional, cell-based. Particulars: UACC-903. In outline: (§2)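 UACC903 melanoma cells were pre-incubated with the test compound at various concentrations for 45 min, then stimulated with 7 μM forskolin for 15 min before lysis. Lysates were Western blotted for phospho-VASP as the PKA read-out, with phospho-MDM2 as the AKT read-out.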
Consider `CNc1nccc(-c2ccc(C(=O)N[C@H](CN)Cc3ccc(Cl)cc3Cl)s2)n1`, for which the result was Active.

The next assay relates to DOV13. Kind of assay: Antiproliferative activity against human DOV13 cell line. Type of assay: functional, cell-based.
Settings: not given
`CNc1nccc(-c2ccc(C(=O)N[C@H](CN)Cc3ccc(Cl)cc3Cl)s2)n1` gave an EC50 of 1 µM.

For the next assay, the target named is T2, cAMP-dependent protein kinase (PKA). Kind of assay: Inhibition of PKA.
Settings: not given
It counts as protein assay. An outline of the steps: as §1
With `CNc1nccc(-c2ccc(C(=O)N[C@H](CN)Cc3ccc(Cl)cc3Cl)s2)n1`, the IC50 was determined as 0.0001 µM.

The target of the next assay is T3, RAC-gamma serine/threonine-protein kinase (Homo sapiens, UniProt Q9Y243). Kind of assay: Inhibition of AKT3.
T3 sequence (Q9Y243 whole entry): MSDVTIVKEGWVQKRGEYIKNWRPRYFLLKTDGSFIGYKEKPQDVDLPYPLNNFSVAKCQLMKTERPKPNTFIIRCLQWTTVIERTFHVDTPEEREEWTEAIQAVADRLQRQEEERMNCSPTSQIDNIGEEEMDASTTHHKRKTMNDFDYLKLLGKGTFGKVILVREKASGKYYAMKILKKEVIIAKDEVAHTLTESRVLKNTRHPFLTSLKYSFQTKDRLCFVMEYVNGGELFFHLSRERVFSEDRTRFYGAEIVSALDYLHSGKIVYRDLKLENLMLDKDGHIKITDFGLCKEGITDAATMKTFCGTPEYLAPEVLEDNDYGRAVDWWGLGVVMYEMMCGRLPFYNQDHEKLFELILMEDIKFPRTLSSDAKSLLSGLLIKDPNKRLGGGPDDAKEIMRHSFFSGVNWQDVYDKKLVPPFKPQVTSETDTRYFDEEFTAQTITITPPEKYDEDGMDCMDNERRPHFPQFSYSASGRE
Settings: not given
In outline:
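Kinase IC50 determined in a biochemical kinase assay with ATP at or below its Km.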
Molecule `CNc1nccc(-c2ccc(C(=O)N[C@H](CN)Cc3ccc(Cl)cc3Cl)s2)n1` returned a half-maximal inhibitory concentration (IC50) of 0.003 µM.

A further assay has as its target Mast/stem cell growth factor receptor Kit (Homo sapiens, UniProt P10721). Nature of the assay: Inhibition of Kit.
Settings: not given
For `CNc1nccc(-c2ccc(C(=O)N[C@H](CN)Cc3ccc(Cl)cc3Cl)s2)n1`, it took 0.11 µM to reach half-maximal inhibition (IC50).

Another assay concerns the target T2, cAMP-dependent protein kinase (PKA). Kind of assay: Inhibitory activity against PKA in human UACC903 cell line at 10 nM. Type of assay: functional, cell-based. Particulars: UACC-903. An outline of the steps:
as §2
On to `CNc1nccc(-c2ccc(C(=O)N[C@H](CN)Cc3ccc(Cl)cc3Cl)s2)n1`, for which the outcome was Active.

The target of the next assay is T3, RAC-gamma serine/threonine-protein kinase. Kind of assay: Inhibition of AKT3 in presence of 0.2 uM ATP.
Settings: not given
In outline:
as §1
`CNc1nccc(-c2ccc(C(=O)NCCc3cccc(Cl)c3)s2)n1`: the IC50 amounted to 5.4 µM. On to `CNc1nccc(-c2ccc(C(=O)NCCc3ccccc3)s2)n1`, for which the half-maximal inhibitory concentration (IC50) amounted to 5 µM.

In the case of `CNc1nccc(-c2ccc(C(=O)NCC(c3ccccc3)c3ccccc3)s2)n1`, the half-inhibitory concentration (IC50) is greater than 25 µM.

On to `CNc1nccc(-c2ccc(C(=O)NCCc3ccc(Cl)cc3)s2)n1`, for which the half-inhibitory concentration (IC50) was 1.1 µM. Same read-out and setting: for `CNc1nccc(-c2ccc(C(=O)NCCc3ccncc3)s2)n1` the value was greater than 25 µM; for `CNc1nccc(-c2ccc(C(=O)NCCc3ccc(Br)cc3)s2)n1`, 2.6 µM; for `CCNc1nccc(-c2ccc(C(=O)NCCc3ccc(Cl)cc3Cl)s2)n1`, 1.5 µM. Regarding `CNc1nccc(-c2ccc(C(=O)NCCc3ccc(F)cc3)s2)n1`, the half-inhibitory concentration (IC50) worked out at 3 µM. As to `CNc1nccc(-c2ccc(C(=O)NCCN)s2)n1`, the concentration for half-maximal inhibition (IC50) was found to be 1.3 µM. Still for that read-out and setting: for `CNc1nccc(-c2ccc(C(=O)N[C@@H](Cc3ccc(Cl)cc3Cl)CN(C)C)s2)n1` the value was 0.011 µM; for `CNc1nccc(-c2ccc(C(=O)NC(CN)Cc3ccc(Cl)cc3Cl)s2)n1` (stereo unspecified), 0.0048 µM. Still for that read-out and setting: as for `CNc1nccc(-c2ccc(C(=O)Nc3ccc(F)cc3)s2)n1`, the figure is greater than 25 µM; as for `CNc1nccc(-c2ccc(C(=O)NCCCc3ccc(F)cc3)s2)n1`, 18 µM. For the molecule `CCCNc1nccc(-c2ccc(C(=O)NCCc3ccc(Cl)cc3Cl)s2)n1`, the IC50 is greater than 25 µM. Turning to `CNc1nccc(-c2ccc(NC(=O)NCc3ccc(Cl)cc3Cl)s2)n1`, the half-inhibitory concentration (IC50) is 2.1 µM. With `CNc1nccc(-c2ccc(C(=O)N[C@H](C)Cc3ccc(Cl)cc3Cl)s2)n1`, the 50% inhibitory concentration (IC50) worked out at 0.82 µM. On the same count and under the same terms, as for `CNc1nccc(-c2ccc(C(=O)NCCc3ccc(OC)cc3)s2)n1`, the figure is greater than 25 µM; as for `CNc1nccc(-c2ccc(C(=O)NCCc3ccc(S(N)(=O)=O)cc3)s2)n1`, 19 µM.

Regarding `CNc1nccc(-c2ccc(C(=O)NC[C@@H](N)c3ccccc3)s2)n1`, the IC50 was found to be 2.8 µM.

Turning to `CNc1nccc(-c2ccc(C(=O)NCC(C)c3ccc(Cl)cc3Cl)s2)n1` (stereo unspecified), the IC50 was found to be 0.66 µM. On to `CNc1nccc(-c2ccc(C(=O)NCCc3ccc(Cl)cc3Cl)s2)n1`, for which the IC50 is 0.99 µM.

In the case of `CNc1nccc(-c2ccc(C(=O)NCc3ccc(F)cc3)s2)n1`, the IC50 amounted to 4.7 µM. Turning to `CNc1nccc(-c2ccc(CNCCc3ccc(Cl)cc3Cl)s2)n1`, the IC50 turned out to be 5.2 µM.

For the molecule `CNc1nccc(-c2ccc(S(=O)(=O)NCCc3ccc(Cl)cc3Cl)s2)n1`, the half-maximal inhibitory concentration (IC50) is greater than 25 µM. As to `CNc1nccc(-c2ccc(C(=O)NCCN(C)C)s2)n1`, the half-maximal inhibitory concentration (IC50) stood at 7 µM.

Consider `CNc1nccc(-c2ccc(C(=O)NCCc3ccccc3Cl)s2)n1`, for which the IC50 came out at 2.9 µM. As to `CNc1nccc(-c2ccc(C(=O)N[C@@H](Cc3ccc(Cl)cc3Cl)C(=O)OC)s2)n1`, the concentration for half-maximal inhibition (IC50) came out at 2.4 µM. Still for that read-out and setting: for `CNc1nccc(-c2ccc(C(=O)N[C@H](CCN)Cc3ccc(Cl)cc3Cl)s2)n1` the value was 0.027 µM. For the molecule `CNc1nccc(-c2ccc(C(=O)N[C@@H](CN)Cc3ccc(Cl)cc3Cl)s2)n1`, the half-maximal inhibitory concentration (IC50) was found to be 0.24 µM. On the same count and under the same terms, for `CNc1nccc(-c2ccc(C(=O)NCCc3ccc(C)cc3)s2)n1` the value was greater than 25 µM. In the case of `CNc1nccc(-c2ccc(NC(=O)CCc3ccc(F)cc3)s2)n1`, the IC50 turned out to be 2.3 µM. As for `CNc1nccc(-c2ccc(NC(=O)OCc3ccc(F)cc3)s2)n1`, the IC50 worked out at 7.4 µM. Still for that read-out and setting: as for `CN(C)c1nccc(-c2ccc(C(=O)NCCc3ccc(Cl)cc3Cl)s2)n1`, the figure is greater than 25 µM; as for `CNc1nccc(-c2ccc(C(=O)N[C@H](CO)Cc3ccc(Cl)cc3Cl)s2)n1`, 0.28 µM; as for `Nc1nccc(-c2ccc(C(=O)NCCc3ccc(Cl)cc3Cl)s2)n1`, 0.61 µM. `CCC(CNC(=O)c1ccc(-c2ccnc(NC)n2)s1)c1ccc(Cl)cc1Cl` (stereo unspecified): the IC50 came to 1 µM.
